# According to ChEMBL document CHEMBL2406919, “On the antibiotic and antifungal activity of pestalone, pestalachloride A, and structurally related compounds” (2013):
# Assays:
# Format in all cases: functional
# [1] = system: Staphylococcus aureus; test: Antimicrobial activity against Staphylococcus aureus ATCC 29213 after 24 hrs by microdilution method; conditions: ATCC 29213, 24 h
# Method in brief: (§1)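 CLSI (M7-A6) broth microdilution with 2-fold serial compound dilutions in Mueller−Hinton broth. Inoculum was 10⁵ cfu/mL, with vancomycin as control. After 24 h at 37 °C, MIC was read as the lowest concentration inhibiting visible growth.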
# [2] = system: Bacillus subtilis; test: Antimicrobial activity against Bacillus subtilis 168 after 24 hrs by broth microdilution method; conditions: subsp. subtilis str. 168 
# Method in brief: (§2)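 CLSI broth microdilution with 2-fold serial compound dilutions in half-concentrated Mueller−Hinton broth. Inoculum was 10⁵ cfu/mL. After 24 h at 37 °C, MIC was read as the lowest concentration inhibiting visible growth.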
# [3] = system: Phytophthora infestans; test: Antifungal activity against Phytophthora infestans after 3 to 5 days by photometric method; conditions: read-out: ED50 (the source's name)
# Method in brief: (§3)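 Test compound in methanol with alkylaryl polyglycol ether emulsifier dried into wells. Liquid potato dextrose medium holding spores or mycelium of the fungus added. OD620 read before and after 3–5 days shaking at 20 °C, 85% relative humidity. ΔOD against untreated control fitted to a dose–response curve; ED50 (50% growth inhibition) given in ppm (μg/mL).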
# [4] = system: Pseudomonas fluorescens; test: Antifungal activity against Pseudomonas fluorescens after 3 to 5 days by photometric method; conditions: read-out: ED50 (the source's name)
# Method in brief: (§4)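 Test compound in methanol with alkylaryl polyglycol ether emulsifier was dried in wells, then liquid potato dextrose medium with spores or mycelium of the test organism was added. Incubated 3−5 days shaking at 20 °C, 85% relative humidity. Growth was taken as the change in extinction at 620 nm before and after incubation. ED₅₀ (50% growth inhibition, ppm = μg/mL) came from a dose−response curve against untreated control.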
# [5] = system: Botrytis cinerea; test: Antifungal activity against Botrytis cinerea after 3 to 5 days by photometric method; conditions: read-out: ED50 (the source's name); method in brief: as §4
# [6] = Antifungal activity against Ustilago avenae after 3 to 5 days by photometric method; method in brief: as §4
# [7] = Antifungal activity against Pyrenophora teres after 3 to 5 days by photometric method; method in brief: as §4
# [8] = Antifungal activity against Leptosphaeria nodorum after 3 to 5 days by photometric method; method in brief: as §4
# [9] = system: Aspergillus niger; test: Antifungal activity against Aspergillus niger after 3 to 5 days by photometric method; conditions: read-out: ED50 (the source's name); method in brief: as §4
# [10] = system: Alternaria mali; test: Antifungal activity against Alternaria mali after 3 to 5 days by photometric method; conditions: read-out: ED50 (the source's name); method in brief: as §4
# [11] = system: Fusarium graminearum; test: Antifungal activity against Gibberella zeae after 3 to 5 days by photometric method; conditions: read-out: ED50 (the source's name); method in brief: as §3
# [12] = system: Staphylococcus aureus; test: Antimicrobial activity against epidemic community acquired methicillin-resistant Staphylococcus aureus USA300 after 24 hrs by microdilution method; conditions: USA300, 24 h
# Method in brief: (§5)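 CLSI broth microdilution (M7-A6) with 2-fold serial compound dilutions in Mueller–Hinton broth. Inoculum 10⁵ cfu/mL. Strains came from NARSA, stored at −70 °C and revived on Mueller–Hinton agar days before testing. After 24 h at 37 °C, MIC read as the lowest concentration preventing visible growth. Vancomycin served as control.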
# [13] = system: Fusarium culmorum; test: Antifungal activity against Fusarium culmorum after 3 to 5 days by photometric method; conditions: read-out: ED50 (the source's name); method in brief: as §4
# [14] = system: Zymoseptoria tritici; test: Antifungal activity against Septoria tritici after 3 to 5 days by photometric method; conditions: read-out: ED50 (the source's name); method in brief: as §4
# [15] = system: Pyricularia oryzae; test: Antifungal activity against Pyricularia oryzae after 3 to 5 days by photometric method; conditions: read-out: ED50 (the source's name); method in brief: as §3
# [16] = system: Staphylococcus aureus; test: Antimicrobial activity against hospital acquired vancomycin-intermediate Staphylococcus aureus Mu50 after 24 hrs by microdilution method; conditions: Mu50, 24 h; method in brief: as §5
# [17] = Antifungal activity against Trametes versicolor after 3 to 5 days by photometric method; method in brief: as §4
# [18] = system: Staphylococcus aureus; test: Antimicrobial activity against Staphylococcus aureus SG511 after 24 hrs by broth microdilution method; conditions: SG511, 24 h; method in brief: as §2
# [19] = system: Pythium aphanidermatum; test: Antifungal activity against Pythium aphanidermatum after 3 to 5 days by photometric method; conditions: read-out: ED50 (the source's name); method in brief: as §4
# [20] = Antifungal activity against Phytophthora cryptogea after 3 to 5 days by photometric method; method in brief: as §4
# [21] = system: Staphylococcus aureus; test: Antimicrobial activity against methicillin-resistant Staphylococcus aureus LT-1334 after 24 hrs by microdilution method; conditions: LT-1334, 24 h
# Method in brief: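 Broth microdilution per CLSI with 2-fold serial compound dilutions. Growth and testing in half-concentrated Mueller–Hinton broth, inoculum 10⁵ cfu/mL. MIC read after 24 h at 37 °C as the lowest concentration inhibiting visible growth.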
# [22] = system: Staphylococcus aureus; test: Antimicrobial activity against community acquired Staphylococcus aureus MW2 after 24 hrs by microdilution method; conditions: MW2, 24 h; method in brief: as §1
compound,measurement,setting,value
COc1c(Cl)c(C)c(Cl)c(O)c1C(=O)c1c(C=O)c(O)cc(O)c1CC=C(C)C [PESTALONE],MIC,[1],16 µg/mL
same,MIC,[2],1.6 µg/mL
same,EC50,[3],> 50 µg/mL
same,EC50,[4],> 50 µg/mL
same,EC50,[5],> 50 µg/mL
same,ED50,[6],> 50 µg/mL
same,ED50,[7],2.2 µg/mL
same,ED50,[8],22.4 µg/mL
same,EC50,[9],> 50 µg/mL
same,EC50,[10],22.4 µg/mL
same,EC50,[11],> 50 µg/mL
same,MIC,[12],10 µg/mL
same,EC50,[13],0.12 µg/mL
same,EC50,[14],26.7 µg/mL
same,EC50,[15],28.6 µg/mL
same,MIC,[16],10 µg/mL
same,ED50,[17],> 50 µg/mL
same,MIC,[18],3.1 µg/mL
same,EC50,[19],> 50 µg/mL
same,ED50,[20],33.9 µg/mL
same,MIC,[21],6.25 µg/mL
COc1c(Cl)c(C)c(Cl)c(O)c1C(=O)c1cc(O)cc(O)c1CC=C(C)C [DEFORMYL-PESTALONE],MIC,[12],5 µg/mL
same,MIC,[16],5 µg/mL
COc1c(Cl)c(C)c(Cl)c(O)c1C1c2c(CC=C(C)C)c(O)cc(O)c2C(=O)N1C (racemic),MIC,[1],> 50 µg/mL
same,MIC,[22],> 50 µg/mL
COc1cc(OC)c(CC=C(C)C)c(C(=O)c2c(O)c(Cl)c(C)c(Cl)c2OC)c1C=O,EC50,[4],> 50 µg/mL
same,EC50,[5],> 50 µg/mL
same,ED50,[6],> 50 µg/mL
same,ED50,[7],5.4 µg/mL
same,ED50,[8],22.5 µg/mL
same,EC50,[9],> 50 µg/mL
same,EC50,[10],> 50 µg/mL
same,EC50,[11],> 50 µg/mL
same,MIC,[12],10 µg/mL
same,EC50,[13],1.2 µg/mL
same,EC50,[14],> 50 µg/mL
same,EC50,[15],5 µg/mL
same,MIC,[16],15 µg/mL
same,ED50,[17],> 50 µg/mL
same,EC50,[19],44.4 µg/mL
same,ED50,[20],> 50 µg/mL
COc1cc(OC)c(CC=C(C)C)c(C(=O)c2c(OC)c(Cl)c(C)c(Cl)c2OC)c1Br,EC50,[3],> 50 µg/mL
same,EC50,[4],> 50 µg/mL
same,EC50,[5],> 50 µg/mL
same,ED50,[6],> 50 µg/mL
same,ED50,[7],> 50 µg/mL
same,ED50,[8],> 50 µg/mL
same,EC50,[9],> 50 µg/mL
same,EC50,[10],> 50 µg/mL
same,EC50,[11],> 50 µg/mL
same,EC50,[13],> 50 µg/mL
same,EC50,[14],> 50 µg/mL
same,EC50,[15],> 50 µg/mL
same,ED50,[17],> 50 µg/mL
same,EC50,[19],> 50 µg/mL
same,ED50,[20],> 50 µg/mL
COc1c(Cl)c(C)c(Cl)c(O)c1C1c2c(CC=C(C)C)c(O)cc(O)c2C(=O)N1Cc1ccccc1 (racemic),MIC,[1],> 50 µg/mL
same,MIC,[22],> 50 µg/mL
COc1c(Cl)c(C)c(Cl)c(O)c1C1NC(=O)c2c(O)cc(O)c(CC=C(C)C)c21 (racemic) [PESTALACHLORIDE A],MIC,[1],10 µg/mL
same,EC50,[3],> 50 µg/mL
same,EC50,[4],> 50 µg/mL
same,EC50,[5],> 50 µg/mL
same,ED50,[6],> 50 µg/mL
same,ED50,[7],33.1 µg/mL
same,ED50,[8],> 50 µg/mL
same,EC50,[9],> 50 µg/mL
same,EC50,[10],> 50 µg/mL
same,EC50,[11],> 50 µg/mL
same,EC50,[13],31.9 µg/mL
same,EC50,[14],> 50 µg/mL
same,MIC,[22],10 µg/mL
same,EC50,[15],> 50 µg/mL
same,ED50,[17],> 50 µg/mL
same,EC50,[19],> 50 µg/mL
same,ED50,[20],> 50 µg/mL
COc1cc(OC)c(Br)c(C(=O)c2c(OC)c(Cl)c(C)c(Cl)c2OC)c1Br,EC50,[4],> 50 µg/mL
same,EC50,[5],> 50 µg/mL
same,ED50,[6],> 50 µg/mL
same,ED50,[7],42 µg/mL
same,ED50,[8],> 50 µg/mL
same,EC50,[9],> 50 µg/mL
same,EC50,[10],> 50 µg/mL
same,EC50,[11],> 50 µg/mL
same,EC50,[13],2.2 µg/mL
same,EC50,[14],> 50 µg/mL
same,EC50,[15],12.6 µg/mL
same,ED50,[17],> 50 µg/mL
same,EC50,[19],> 50 µg/mL
same,ED50,[20],> 50 µg/mL
COc1c(Cl)c(C)c(Cl)c(O)c1C(=O)c1cc(O)cc2c1CCC(C)(C)O2,MIC,[12],7 µg/mL
same,MIC,[16],7 µg/mL
COc1c(Cl)c(C)c(Cl)c(O)c1C(=O)c1c(Br)c(O)cc(O)c1Br,EC50,[3],> 50 µg/mL
same,EC50,[4],> 50 µg/mL
same,EC50,[5],> 50 µg/mL
same,ED50,[6],> 50 µg/mL
same,ED50,[7],> 50 µg/mL
same,ED50,[8],> 50 µg/mL
same,EC50,[9],> 50 µg/mL
same,EC50,[10],> 50 µg/mL
same,EC50,[11],> 50 µg/mL
same,MIC,[12],30 µg/mL
same,EC50,[13],0.014 µg/mL
same,EC50,[14],> 50 µg/mL
same,EC50,[15],> 50 µg/mL
same,MIC,[16],30 µg/mL
same,ED50,[17],> 50 µg/mL
same,ED50,[20],> 50 µg/mL
CN[C@H](CC(C)C)C(=O)N[C@H]1C(=O)N[C@@H](CC(N)=O)C(=O)N[C@H]2C(=O)N[C@H]3C(=O)N[C@H](C(=O)N[C@H](C(=O)O)c4cc(O)cc(O)c4-c4cc3ccc4O)[C@H](O)c3ccc(c(Cl)c3)Oc3cc2cc(c3O[C@@H]2O[C@H](CO)[C@@H](O)[C@H](O)[C@H]2O[C@H]2C[C@](C)(N)[C@H](O)[C@H](C)O2)Oc2ccc(cc2Cl)[C@H]1O [VANCOMYCIN],MIC,[12],0.25 µg/mL
COc1c(Cl)c(C)c(Cl)c(O)c1C1OC(=O)c2c(O)cc(O)c(CC=C(C)C)c21 (racemic) [RAC-PESTALALACTONE],EC50,[4],> 50 µg/mL
same,EC50,[5],> 50 µg/mL
same,ED50,[6],> 50 µg/mL
same,ED50,[7],4.3 µg/mL
same,ED50,[8],> 50 µg/mL
same,EC50,[9],> 50 µg/mL
same,EC50,[10],> 50 µg/mL
same,EC50,[11],> 50 µg/mL
same,MIC,[12],25 µg/mL
same,EC50,[13],> 50 µg/mL
same,EC50,[14],> 50 µg/mL
same,EC50,[15],> 50 µg/mL
same,ED50,[17],13.1 µg/mL
same,EC50,[19],> 50 µg/mL
same,ED50,[20],18.9 µg/mL
